Measured values published in BindingDB's records for doi:10.1021/jm301002f (H. Lee Moffitt Cancer Center and Research Institute, 2012).
Residues, ends and D or L forms follow the SMILES beside them. *: point of attachment. Propyl(2R-PamO,3-PamO) = CCCCCCCCCCCCCCCC(=O)OC[C@H](C*)OC(=O)CCCCCCCCCCCCCCC; X1 = CC(=O)NCCCOCCOCCOCCCNC(=O)COCC(=O)*

What was measured:
Toll-like receptor 2 [1] = target: T1, Toll-like receptor 2 (Homo sapiens, UniProt O60603); assay: Agonist activity at human TLR2 expressed in HEK293 cells assessed as induction of NF-kappaB signaling after 24 hrs by luminescence based luciferase reporter gene assay
Toll-like receptor 2 [2] = target: T1, Toll-like receptor 2; assay: Displacement of Eu-DTPA from human TLR2 expressed in SU.86.86 cells after 1 hr
Toll-like receptor 2 [3] = target: T1, Toll-like receptor 2; assay: Displacement of Eu-DTPA from human TLR2 expressed in HEK293 cells after 1 hr
Method in brief: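 Live-cell europium TRF competition binding in HEK-293/hTLR2 (poly-D-lysine plates) or SU.86.86 cells grown 2 days to ~80% confluence. Unlabeled ligand 1 μM to 0.01 nM plus 90 nM Eu-DTPA-labeled tracer, 1 h at 37°C; three washes, enhancement solution 30 min at 37°C, read at 340 nm excitation/615 nm emission with time delay.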

T1 sequence (O60603 whole entry): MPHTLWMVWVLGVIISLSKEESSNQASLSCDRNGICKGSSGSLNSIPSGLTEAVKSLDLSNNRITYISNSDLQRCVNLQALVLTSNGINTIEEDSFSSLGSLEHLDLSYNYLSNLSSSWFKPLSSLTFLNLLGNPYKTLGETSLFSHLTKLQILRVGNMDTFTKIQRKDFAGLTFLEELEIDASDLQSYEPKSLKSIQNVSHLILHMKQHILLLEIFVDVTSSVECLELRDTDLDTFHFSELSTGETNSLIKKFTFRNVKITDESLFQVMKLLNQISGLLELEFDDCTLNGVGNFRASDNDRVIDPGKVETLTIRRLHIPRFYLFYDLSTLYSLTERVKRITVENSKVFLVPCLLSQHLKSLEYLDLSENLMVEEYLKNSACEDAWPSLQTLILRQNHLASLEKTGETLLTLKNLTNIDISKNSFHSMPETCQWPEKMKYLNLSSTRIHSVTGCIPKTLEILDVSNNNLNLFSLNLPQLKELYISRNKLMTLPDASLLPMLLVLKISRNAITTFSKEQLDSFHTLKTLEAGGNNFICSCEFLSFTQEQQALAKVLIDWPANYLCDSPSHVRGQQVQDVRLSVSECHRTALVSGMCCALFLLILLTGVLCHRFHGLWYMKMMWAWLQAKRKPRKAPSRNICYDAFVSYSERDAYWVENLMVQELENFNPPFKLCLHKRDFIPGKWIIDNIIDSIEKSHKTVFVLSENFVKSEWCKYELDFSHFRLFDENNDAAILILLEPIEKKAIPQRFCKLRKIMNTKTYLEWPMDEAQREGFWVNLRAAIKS

EC50 (Toll-like receptor 2 [1]) [nM] | Ki (Toll-like receptor 2 [2]) [nM] | Ki (Toll-like receptor 2 [3]) [nM] | SMILES
25 | – | – | CCCCCCCCCCCCCCCC(=O)OC[C@H](CSC[C@H](NC(=O)COCC(=O)NCCCOCCOCCOCCCNC(C)=O)C(=O)N[C@@H](CO)C(=O)N[C@@H](CCCNC(=N)N)C(=O)N[C@@H](Cc1ccccc1)C(=O)N[C@@H](CC(=O)O)C(=O)N[C@@H](CCC(=O)O)C(=O)N[C@@H](CC(=O)O)C(=O)N[C@@H](CC(=O)O)C(=O)N[C@@H](CC(C)C)C(=O)N[C@@H](CCC(=O)O)C(N)=O)OC(=O)CCCCCCCCCCCCCCC (X1-C(Propyl(2R-PamO,3-PamO))SRFDEDDLE-NH2)
34 | 67 | 11 | CCCCCCCCCCCCCCCC(=O)OCC(CSCC(NC(=O)COCC(=O)NCCCOCCOCCOCCCNC(=O)CCSC1CC(=O)N(CCNC(=O)CCCCC[N+]2=C(/C=C/C=C/C=C3/Cc4cc(S(=O)(=O)O)ccc4N3CC)Cc3cc(S(=O)(=O)[O-])ccc32)C1=O)C(=O)NCC(=O)NC(CO)C(=O)NCCCOCCOCCOCCCNC(=O)COCC(N)=O)OC(=O)CCCCCCCCCCCCCCC (centres undefined)
